Activity calls are given as the source filed them. The calls are words filed in the database; no cut-off is given here.
Legend:
[1] = system: Raji; test: Cytotoxicity against human Raji cells assessed as reduction in cell viability after 72 hrs by MTT assay; assay type: functional, cell-based
[2] = system: HL-60; test: Cytotoxicity against human HL60 cells assessed as reduction in cell viability after 72 hrs by MTT assay; assay type: functional, cell-based; settings: HL-60, 72 h
[3] = system: K562; test: Induction of apoptosis in human K562 cells assessed as increase in caspase 3 expression level by Western blot analysis; assay type: functional, cell-based
Procedure, shortened: (§1)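 Western blot of treated K562 cells for Bcl-2, Bax, activated caspase 3 and cleaved PARP (85 kDa fragment). Blots developed by ECL, with band expression quantified by densitometry against an untreated control sample.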

[4] = system: MCF7; test: Cytotoxicity against human MCF7 cells assessed as reduction in cell viability after 72 hrs by MTT assay; assay type: functional, cell-based; settings: MCF7, 72 h
[5] = system: K562; test: Induction of apoptosis in human K562 cells assessed as gated necrotic cells by Annexin V-FITC/propidium iodide staining based flow cytometry (reference value: 0.24%); assay type: functional
[6] = system: Jurkat; test: Cytotoxicity against human Jurkat cells assessed as reduction in cell viability after 72 hrs by MTT assay; assay type: functional, cell-based
[7] = system: K562; test: Induction of apoptosis in human K562 cells assessed as increase in Bax expression level by Western blot analysis; assay type: functional, cell-based; procedure, shortened: as §1
[8] = system: K562; test: Cell cycle arrest in human K562 cells assessed as accumulation at S phase at IC50 after 72 hrs by propidium iodide staining based flow cytometry (reference value: 41.03%); assay type: functional
[9] = system: HeLa; test: Cytotoxicity against human HeLa cells assessed as reduction in cell viability after 72 hrs by MTT assay; assay type: functional, cell-based
[10] = system: K562; test: Induction of apoptosis in human K562 cells assessed as gated early apoptotic cells by Annexin V-FITC/propidium iodide staining based flow cytometry (reference value: 3.18%); assay type: functional
[11] = system: K562; test: Induction of apoptosis in human K562 cells assessed as gated late apoptotic cells by Annexin V-FITC/propidium iodide staining based flow cytometry (reference value: 0.88%); assay type: functional
[12] = system: K562; test: Induction of apoptosis in human K562 cells assessed as total viable cells by Annexin V-FITC/propidium iodide staining based flow cytometry (reference value: 92.45%); assay type: functional
[13] = system: K562; test: Induction of apoptosis in human K562 cells assessed as gated viable cells by Annexin V-FITC/propidium iodide staining based flow cytometry (reference value: 95.78%); assay type: functional
[14] = system: K562; test: Cytotoxicity against human K562 cells assessed as reduction in cell viability after 72 hrs by MTT assay; assay type: functional, cell-based; settings: K562, 72 h
[15] = system: K562; test: Cell cycle arrest in human K562 cells assessed as accumulation at G2/M phase at IC50 after 72 hrs by propidium iodide staining based flow cytometry (reference value: 19.01%); assay type: functional
[16] = system: K562; test: Induction of apoptosis in human K562 cells assessed as total early apoptotic cells by Annexin V-FITC/propidium iodide staining based flow cytometry (reference value: 3.07%); assay type: functional
[17] = system: K562; test: Induction of apoptosis in human K562 cells assessed as specific apoptosis by Annexin V-FITC/propidium iodide staining based flow cytometry; assay type: functional; design: concentration or dose not given beside the values
[18] = system: K562; test: Cell cycle arrest in human K562 cells assessed as accumulation at sub G1 phase at IC50 after 72 hrs by propidium iodide staining based flow cytometry (reference value: 1.48%); assay type: functional
[19] = system: K562; test: Cell cycle arrest in human K562 cells assessed as total cell levels at S phase at IC50 after 72 hrs by propidium iodide staining based flow cytometry (reference value: 36.49%); assay type: functional
[20] = system: K562; test: Cell cycle arrest in human K562 cells assessed as total cell levels at G0/G1 phase at IC50 after 72 hrs by propidium iodide staining based flow cytometry (reference value: 39.97%); assay type: functional
[21] = system: K562; test: Induction of apoptosis in human K562 cells assessed as total late apoptotic cells by Annexin V-FITC/propidium iodide staining based flow cytometry (reference value: 0.77%); assay type: functional
[22] = system: A549; test: Cytotoxicity against human A549 cells assessed as reduction in cell viability after 72 hrs by MTT assay; assay type: functional, cell-based; settings: A549, 72 h
[23] = system: K562; test: Induction of apoptosis in human K562 cells assessed as increase in cleaved PARP expression level by Western blot analysis; assay type: functional, cell-based; procedure, shortened: as §1
[24] = system: K562; test: Cell cycle arrest in human K562 cells assessed as total cell levels at M4 phase at IC50 after 72 hrs by propidium iodide staining based flow cytometry (reference value: 0.50%); assay type: functional
[25] = system: K562; test: Cell cycle arrest in human K562 cells assessed as accumulation at G0/G1 phase at IC50 after 72 hrs by propidium iodide staining based flow cytometry (reference value: 38.48%); assay type: functional
[26] = system: K562; test: Induction of apoptosis in human K562 cells assessed as specific necrosis by Annexin V-FITC/propidium iodide staining based flow cytometry; assay type: functional; design: concentration or dose not given beside the values
[27] = system: MRC5; test: Cytotoxicity against human MRC5 cells assessed as reduction in cell viability after 72 hrs by MTT assay; assay type: cell-based; settings: MRC5, 72 h
[28] = system: K562; test: Induction of apoptosis in human K562 cells assessed as decrease in Bcl-2 expression level by Western blot analysis; assay type: functional, cell-based; procedure, shortened: as §1
[29] = system: MDA-MB-231; test: Cytotoxicity against human MDA-MB-231 cells assessed as reduction in cell viability after 72 hrs by MTT assay; assay type: functional, cell-based; settings: MDA-MB-231, 72 h
[30] = system: K562; test: Induction of apoptosis in human K562 cells assessed as total necrotic cells by Annexin V-FITC/propidium iodide staining based flow cytometry (reference value: 0.23%); assay type: functional
[31] = system: K562; test: Cell cycle arrest in human K562 cells assessed as total cell levels at G2/M phase at IC50 after 72 hrs by propidium iodide staining based flow cytometry (reference value: 14.31%); assay type: functional

| SMILES | IC50 [1] [µM] | IC50 [2] [µM] | IC50 [4] [µM] | Activity [5] [%] | IC50 [6] [µM] | Activity [7] | Activity [8] [%] | IC50 [9] [µM] | Activity [10] [%] | Activity [11] [%] | Activity [12] [%] | Activity [13] [%] | IC50 [14] [µM] | Activity [15] [%] | Activity [16] [%] | Activity [17] [%] | Activity [18] [%] | Activity [19] [%] | Activity [20] [%] | Activity [21] [%] | other results |
| --- | --- | --- | --- | --- | --- | --- | --- | --- | --- | --- | --- | --- | --- | --- | --- | --- | --- | --- | --- | --- | --- |
| O=C1C=C[C@]2(C[C@H](OC(=O)/C=C/c3ccccc3)[C@H](c3ccccc3)O2)O1 | 9.68 | 3.41 | 5.34 | 2.09 | 5.63 | Active | 38.09 | 14.5 | 67.26 | 15.25 | 12.29 | 15.4 | 4.62 | 35.21 | 53.67 | 81.79 | 5.69 | 31.69 | 17.87 | 12.17 | Activity [3]: inactive; IC50 [22]: 1.02 µM; Activity [23]: inactive; Activity [24]: 4.73%; Activity [25]: 21.01%; Activity [26]: 1.97%; IC50 [27]: > 100 µM; Activity [28]: Active; IC50 [29]: 5.23 µM; Activity [30]: 1.67%; Activity [31]: 29.57% |
| O=C1C=C[C@@]2(C[C@H](OC(=O)/C=C/c3ccc(F)cc3)[C@H](c3ccccc3)O2)O1 | 5.37 | 1.02 | 2.31 | 2.81 | 4.63 | inactive | 30.34 | 8.45 | 20.44 | 1.51 | 70.05 | 75.24 | 5.36 | 28.66 | 10 | 18.71 | 3.99 | 28.54 | 34.22 | 0.75 | Activity [3]: Active; IC50 [22]: 1.17 µM; Activity [23]: Active; Activity [24]: 3.69%; Activity [25]: 37.01%; Activity [26]: 1.22%; IC50 [27]: > 100 µM; Activity [28]: Active; IC50 [29]: 7.54 µM; Activity [30]: 1.57%; Activity [31]: 26.5% |
| O=C1C=C[C@]2(C[C@H](OC(=O)/C=C/c3ccc([N+](=O)[O-])cc3)[C@@H](c3ccccc3)O2)O1 | > 100 | 2.24 | 8.58 | 0.72 | 31.2 | Active | 28.04 | 2.22 | 3.86 | 0.87 | 92.65 | 94.55 | 5.64 | 21.66 | 3.78 | 0.75 | 2.13 | 25.39 | 43.62 | 0.85 | Activity [3]: inactive; IC50 [22]: 45.4 µM; Activity [23]: inactive; Activity [24]: 1.93%; Activity [25]: 48.17%; Activity [26]: 3.4%; IC50 [27]: > 100 µM; Activity [28]: inactive; IC50 [29]: > 100 µM; Activity [30]: 0.71%; Activity [31]: 20.35% |
| O=C1C=C[C@@]2(C[C@H](OC(=O)/C=C/c3ccc([N+](=O)[O-])cc3)[C@H](c3ccccc3)O2)O1 | 1.64 | 4.36 | 4.31 | 2.29 | 4.03 | inactive | 22.7 | 24.8 | 69.6 | 1.62 | 11.93 | 26.49 | 2.22 | 7.07 | 31.35 | 70.03 | 40.08 | 18.76 | 24.92 | 0.73 | Activity [3]: Active; IC50 [22]: 0.85 µM; Activity [23]: Active; Activity [24]: 33.19%; Activity [25]: 30.15%; Activity [26]: 1.76%; IC50 [27]: > 100 µM; Activity [28]: Active; IC50 [29]: 1.25 µM; Activity [30]: 1.03%; Activity [31]: 6.42% |
| COc1ccc(/C=C/C(=O)O[C@H]2C[C@@]3(C=CC(=O)O3)O[C@H]2c2ccccc2)cc1 | 3.05 | 2.25 | 3.25 | 2.44 | 2.54 | inactive | 29.4 | 9.94 | 1.42 | 0.29 | 91.77 | 95.84 | 1.02 | 20.11 | 1.36 | 2.36 | 3.23 | 26.32 | 42.31 | 0.28 | Activity [3]: Active; IC50 [22]: 0.45 µM; Activity [23]: Active; Activity [24]: 2.89%; Activity [25]: 47.26%; Activity [26]: 1.6%; IC50 [27]: > 100 µM; Activity [28]: Active; IC50 [29]: 2.69 µM; Activity [30]: 2.34%; Activity [31]: 18.76% |
| O=C1C=C[C@@]2(C[C@H](OC(=O)/C=C/c3ccccc3)[C@H](c3ccccc3)O2)O1 | 2.28 | 9.65 | 11.4 | 8.36 | 1.02 | inactive | 42.16 | 58.5 | 50.03 | 10.47 | 24.8 | 31.14 | 4.65 | 18.24 | 39.85 | 6.76 | 12.49 | 27.97 | 18.23 | 8.34 | Activity [3]: Active; IC50 [22]: 0.25 µM; Activity [23]: Active; Activity [24]: 8.27%; Activity [25]: 27.11%; Activity [26]: 28.29%; IC50 [27]: > 100 µM; Activity [28]: Active; IC50 [29]: 3.64 µM; Activity [30]: 6.66%; Activity [31]: 12.13% |
| O=C1C=C[C@@]2(C[C@H](O)[C@H](c3ccccc3)O2)O1 | 2.69 | 0.19 | 1.97 | 4.62 | 0.96 | Active | 52.34 | 4.61 | 6.15 | 7.48 | 20.34 | 81.75 | 0.54 | 17.58 | 1.53 | 10.05 | 1.1 | 50.77 | 15.11 | 1.86 | IC50 [22]: 31.4 µM; Activity [24]: 0.87%; Activity [25]: 28.98%; Activity [26]: 0.67%; IC50 [27]: > 100 µM; Activity [28]: Active; IC50 [29]: > 100 µM; Activity [30]: 1.15%; Activity [31]: 13.99% |

Reference: ChEMBL document CHEMBL4033643, “Synthesis and in vitro antitumour activity of crassalactone D, its stereoisomers and novel cinnamic ester derivatives” (Eur J Med Chem, 2017)
